Source: PubChem
XiGFP reactiv: activators of inactive X chromosome reactivation, primary screen, imaging, XiGFP fibroblasts, GFP high-content imaging, set 2 | activation, % at 7.58 µM | XiGFP mouse fibroblasts, % GFP-positive cells imaging, 3 d; cells co-treated with 5-aza-dC sensitizer; scaled so ellipticine positive control = 100% | hit rate 0.055% among 360,000 | AID 743238, 2013;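 active = mean normalized replicate activation at least 10% and every replicate at or above 10%; inconclusive = only one of the two criteria met; inactive = mean below 10% and not all replicates reach 10%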
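System: 68-5-11 XiGFP fibroblast line; Timing: 3 days compound exposure; Compound dosing: one concentration, pinned; Benchmarks: positive control ellipticine, 6 µM final; Buffer or medium: DMEM containing 5-aza-dC.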
dFosB act: activators of delta FosB homodimer, primary screen, biochemical, fluorescence polarization, TAMRA-CDK5 oligo, single point; activation, % at 25 µM; Protein FosB (Mus musculus), P13346; AID 493131, 2011; hit rate 0.99% among 340,000; purified delta FosB; percent of positive-control signal above neutral wells;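 active = mean activation above about 17%, with every replicate also reaching it, limit read from the data, passing the limit was not always enough; inconclusive = only one of the two conditions met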
Target sequence (P13346 whole entry, looked up): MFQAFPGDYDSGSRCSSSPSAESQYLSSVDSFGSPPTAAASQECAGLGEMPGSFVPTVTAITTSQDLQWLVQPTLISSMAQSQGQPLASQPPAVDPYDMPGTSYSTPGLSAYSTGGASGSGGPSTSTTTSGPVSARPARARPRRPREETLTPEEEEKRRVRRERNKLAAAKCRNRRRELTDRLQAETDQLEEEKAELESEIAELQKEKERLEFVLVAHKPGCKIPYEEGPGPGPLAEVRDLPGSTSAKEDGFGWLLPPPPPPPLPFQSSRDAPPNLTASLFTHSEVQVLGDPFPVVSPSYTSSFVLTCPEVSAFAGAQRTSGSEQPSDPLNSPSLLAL
Ecoli rRNA inh: reduced GFP signal of wild-type E. coli, primary screen, bacterial rRNA inhibitor project, GFP/RFP fluorescence, OD600, single point; hit rate 1.6% among 350,000; GFP signal change (wild-type ribosome), % (test concentration not listed); E. coli WT GFP vs humanized-ribosome RFP mutants, 24 h; stronger effect = lower value; DMSO median 0, no signal -100;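 active = significant combined selectivity score with lowered wild-type GFP, culture density cut under 30%, mutant RFP and density less affected; inactive = any of these conditions unmet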
SR-BI HDL uptake: inhibitors of SR-BI mediated HDL lipid uptake, primary screen, ldlA[mSR-BI] cells, fluorescence, single point; Scavenger receptor class B member 1 (Mus musculus), Q61009; AID 488896, 2010; ldlA[mSR-BI] CHO cells, DiI-HDL uptake fluorescence, 3 h; hit rate 0.96% among 320,000; inhibition, % at 12.5 µM;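 active = mean replicate inhibition of at least 70% and a set share of replicates each scoring 70 or more; inconclusive = meets just one of the two criteria; inactive = fails both criteria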
PvdQ inh: P. aeruginosa PvdQ acylase inhibitors, primary screen, biochemical, fluorescence, plate reader and imaging, single point; PvdQ acylase [Pseudomonas aeruginosa LESB58]; purified PvdQ acylase; inhibition, % at 10 µM; hit rate 0.063% among 340,000; AID 488965, 2010; in the data active = inhibition above about 30%, passing the limit was not always enough; inconclusive = no clear call, values can overlap the other calls
SR-BI DiI-HDL act: activators of SR-BI mediated DiI-HDL uptake, primary screen, ldlA[mSR-BI] CHO cells, DiI fluorescence; hit rate 0.096% among 320,000; 3 h; 100 = double the neutral-control signal; AID 504775, 2011; activation, % at 12.5 µM;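 active = mean replicate activation of at least 60% and every replicate at or above 60%; inconclusive = mean or all-replicate condition met, but not both; inactive = mean below 60% and not all replicates reaching 60%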
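Material – SR-BI-overexpressing, LDLR-lacking CHO cells · Medium – BSA-supplemented, HEPES-buffered Ham's F12, pH 7.4 · Doses – single concentration · Times – compound with DiI-HDL co-incubation, 3 h at 37 °C · Measured by – bottom-read fluorescence, 550/595 nm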
Large screens that a line does not name were inactive. Hits are enriched below; roughly 2.6% of the tested compounds scored in any of these assays.

Oc1cccc(NC(=S)N=Nc2c(O)[nH]c3ccccc23)c1	Ecoli rRNA inh -54
O=C1NC(=S)NC1=Cc1ccc(Cl)cc1Cl	Ecoli rRNA inh -25
COc1ccc(CNC(=O)CNC(c2ccccc2)c2ccccc2)cc1OC	Ecoli rRNA inh -28
Cc1cc(N2CCN(Cc3ccccc3)CC2)n2nc(C)c(-c3ccccc3)c2n1	none (no result: XiGFP reactiv, Ecoli rRNA inh)
CN(CC(=O)Nc1ccc2c(c1)OCO2)CC(=O)Nc1ccc(F)c(F)c1F	none
O=C(CSc1nc2ccccc2c(=O)n1-c1ccccc1F)NC1CCS(=O)(=O)C1 (configuration not stated)	none (no result: Ecoli rRNA inh)
Cc1nc2ccc(NC(=S)NC3CCCCC3)cc2nc1C	Ecoli rRNA inh -28
COc1cc(OC)cc(-c2nnc(SCc3c(F)cccc3Cl)o2)c1	Ecoli rRNA inh -28 (no result: XiGFP reactiv)
COc1ccc(-c2nc(C)ncc2-c2ccccc2)c(O)c1	Ecoli rRNA inh -28
COc1ccc(-c2noc(CCCC(=O)Nc3ccc(C(N)=O)cc3)n2)cc1OC	none
Nc1n[nH]c(C2CC2)c1N=Nc1ccc(Cl)c(Cl)c1	Ecoli rRNA inh -52 (no result: dFosB act, SR-BI HDL uptake, PvdQ inh, SR-BI DiI-HDL act)
O=C(/C=C/c1ccccc1)c1ccc(NC2=NCCCS2)cc1	Ecoli rRNA inh -26
O=C(NC1CCCCCCC1)c1ccc2c(c1)N(Cc1ccc(F)cc1)C(=O)CS2=O (configuration not stated)	none (no result: XiGFP reactiv, Ecoli rRNA inh)
COc1ccc(CNC(=O)c2cc(=O)c3cc(C)ccc3o2)cc1	dFosB act 17
CCc1ccc(NC(=O)Cn2cnc3c(=O)n(C)c(=O)n(C)c32)cc1	none
CCOC(=O)N1CCN(S(=O)(=O)c2ccc3c(c2)CC(C)N3C(C)=O)CC1 (configuration not stated)	Ecoli rRNA inh -46
O=C(NCCN1CCN(C(=O)c2ccc(Br)cc2)CC1)c1ccc(Br)cc1	SR-BI HDL uptake 71
Cc1nn2c(-c3cccc(NC(=O)CSc4nc5ccccc5o4)c3)nnc2c2ccccc12	SR-BI HDL uptake 76 (no result: XiGFP reactiv, Ecoli rRNA inh)
COc1cc(/C=N/N2CCN(C3c4ccccc4-c4ccccc43)CC2)ccc1O	none (no result: XiGFP reactiv, Ecoli rRNA inh)
COc1ccc(S(=O)(=O)N(C)C[C@H]2Oc3c(NS(=O)(=O)c4ccccc4)cccc3C(=O)N([C@@H](C)CO)C[C@H]2C)cc1	none (no result: dFosB act, SR-BI HDL uptake, PvdQ inh, SR-BI DiI-HDL act)
CC(=O)NC(Cc1ccc(F)c(F)c1)C(=O)NC1CCN(c2c(Cc3ccccc3)c(C)nc3ncnn23)CC1 (configuration not stated)	none
COc1ccc(-c2csc3nc(-c4ccc(C)cc4)oc(=O)c23)cc1OC	none
COc1cccc(/C=C/C(=O)Nc2ccc3nc4n(c(=O)c3c2)CCCC4)c1OC	Ecoli rRNA inh -23
Cc1cc(C)nc(N(C#N)Cc2ccccc2)n1	PvdQ inh 38 (no result: XiGFP reactiv, Ecoli rRNA inh)
Cc1ccc(C(=O)Nc2ccc(Nc3ccccc3)cc2)cc1C	SR-BI HDL uptake 99
COc1ccc(-n2nc(C(=O)NCC(=O)N3CCOCC3)c3ccccc3c2=O)c(OC)c1	none (no result: SR-BI HDL uptake, SR-BI DiI-HDL act)
Nc1ccc2c(c1)ncn2CCCn1cnc2cc(N)ccc21	none (no result: XiGFP reactiv)
CCOc1cc(C(=O)Nc2ccc3c(c2)OCO3)ccc1OC(F)F	SR-BI HDL uptake 89 (no result: XiGFP reactiv)
CCc1ccc(C(=O)COC(=O)c2cc([N+](=O)[O-])ccc2N2CCOCC2)cc1	SR-BI HDL uptake 81
CCC(C)C(=O)Nc1nc(C)c(-c2csc(Nc3cc(OC)ccc3OC)n2)s1 (configuration not stated)	SR-BI HDL uptake 80
COCCn1nnnc1C(c1cccs1)N1CCN(c2nc3ccccc3s2)CC1 (configuration not stated)	Ecoli rRNA inh -22 (no result: XiGFP reactiv)
COc1ccc(S(=O)(=O)N(C)C[C@@H]2OCCCC[C@H](C)Oc3ccc(NC(=O)Cc4ccccc4)cc3C(=O)N([C@@H](C)CO)C[C@@H]2C)cc1	none (no result: dFosB act, SR-BI HDL uptake, PvdQ inh, SR-BI DiI-HDL act)
CC(=O)Nc1cccc(OCC(=O)Nc2sccc2C(N)=O)c1	none (no result: SR-BI HDL uptake, SR-BI DiI-HDL act)
CCOC(=O)Cn1c(-c2ccc(OC)cc2)c(-c2ccc(OC)cc2)nnc1=O	Ecoli rRNA inh -22
